# Experimental data taken from PubChem BioAssay AID685 (PCMD, 2007).
# In all, about 30,000 compounds went through this assay and about 80 (0.3%) were called active.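 Rule for the calls: active = mutant and wild-type yeast strains alike exhibit over 30% growth inhibition; inconclusive = a strain exceeds 50% while the second remains under 30%; inactive = the rest.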 Only a selection was taken, and actives are over-represented in it overall.
# Experiment: yeast growth toxicity, wild-type and mutant, primary screen, cytotoxicity control for eIF2B function restoration project, wild-type and eIF2Bepsilon R284H mutant, A595 (AID 685);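 note: 0% = untreated cell controls and 100% = YPD media blanks without cells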
# Settings: A595 turbidity, 16 h, stronger effect = higher value, screened at 25 µM (by protocol)
# Summary of the method: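 System: S. cerevisiae wild-type or eIF2Bepsilon-R284H mutant strain; times: 16 h growth with compound, 30 °C; signal: absorbance at 595 nm (turbidity); measure: growth inhibition (%) versus cell controls and blanks; compound: 25 µM single dose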
# [1] = S. cerevisiae eIF2Bepsilon-R284H mutant growth
SMILES,growth inhibition [1],growth inhibition (S. cerevisiae wild-type growth)
COc1cc2c(cc1OC)C(C(C)C)=NC(C)(C)C2,3.13%,7.59% (inactive)
COC(=O)COc1ccc(S(=O)(=O)N2CCOCC2)cc1,0%,-24.2% (inactive)
NC(=O)c1ncc(C(F)(F)F)cc1Oc1ccc(F)cc1,-3.33%,19.2% (inactive)
CN(C)/C=C1/C(=O)Nc2ccccc21,0%,16.7% (inactive)
CC(C)NC(=O)C(=O)NCCN1CCN(S(=O)(=O)c2ccc(Cl)cc2)CC1,7.69%,7.31% (inactive)
Cc1cccc(N(CC(=O)N2CCOCC2)S(C)(=O)=O)c1,-23.8%,4.83% (inactive)
O=C(CN1CCOCC1)Nc1ccccc1,12.8%,11.2% (inactive)
Cc1ccc(S(=O)(=O)Oc2ccc(/C=N/NC(=O)c3c(Cl)cnn3C)cc2)cc1,0%,11.2% (inactive)
Cc1cc2nc(C)n(CCCNC(=O)Nc3ccccc3)c2cc1C,-4.76%,26.8% (inactive)
O=C(NC(=O)c1ccccc1)NC(=O)c1ccccc1,5.26%,12.5% (inactive)
Cc1ccc(Cc2c(C)nc3nc(SCC(=O)NCCN4CCOCC4)nn3c2C)cc1,0%,3.33% (inactive)
CC(=O)Nc1cccc(Oc2cc(C#N)c(C#N)cc2N2CCOCC2)c1,-4.55%,-7.1% (inactive)
CCOC(=O)c1ccc(N2C(=O)CC(Sc3nc(O)c(CC)c(=O)[nH]3)C2=O)cc1 (configuration not stated),0%,-8% (inactive)
COc1ccc(CN2CN(C(C)C)CSC2=S)cc1,81.8%,44.7% (active)
O=C(Nc1ccccc1-c1nnn(CC(=O)N2CCCc3ccccc32)n1)c1cccc(Cl)c1,4.35%,-12.9% (inactive)
C=CCn1c(SCc2c(C(=O)OC)sc(N)c2C(=O)OC)nnc1-c1ccc(Cl)cc1,6.98%,-10.3% (inactive)
Cc1cc(C)n(-c2ccc(Cl)c(C(=O)O)n2)n1,-10%,22.7% (inactive)
Cc1nnc(SCC(=O)Nc2ncc3c(n2)CC(C)(C)CC3=O)s1,10.3%,35% (inactive)
CC(C)(CNC(=O)c1cc(=O)[nH]c2ccccc12)N1CCOCC1,-23.8%,-1.08% (inactive)
OC(C#CCN1CCOCC1)(c1ccccc1)C1CCCCC1 (configuration not stated),7.89%,34.3% (inactive)
COc1cccc2c1OCC1COc3c(c(=O)n(C)c(=O)n3C)C21 (configuration not stated),8.33%,14.8% (inactive)
C=CCNC(=O)c1ccc(C)c(Br)c1,0%,6.76% (inactive)
Cc1ccc(-c2noc(CSc3nnc(-c4ccncc4)n3-c3ccc(F)cc3)n2)cc1,11.6%,17.6% (inactive)
Cc1ccoc1C(=O)Nc1cccc(Oc2ccccc2)c1,20%,20.3% (inactive)

SMILES,growth inhibition [1],growth inhibition (S. cerevisiae wild-type growth)
O=C(Nc1ccc(Cl)cc1)c1cc2nc(C3CC3)cc(C(F)(F)F)n2n1,-4.05%,1.92% (inactive)
CCOCCOCCC(C(=O)O)P(=O)(c1ccccc1)c1ccccc1 (configuration not stated),16.7%,13.8% (inactive)
CC1CCC2(CC1)NC(=O)N(CC(=O)c1cccn1C)C2=O (configuration not stated),-4.76%,3% (inactive)
CCOC(=O)C1=C(C)NC(SC)=NC1c1ccccc1 (configuration not stated),-3.45%,-15.1% (inactive)
CCc1c(O)nc(SCC(=O)Nc2ccccc2)n(C(C)CC)c1=O (configuration not stated),12.8%,10% (inactive)
Cc1cccc(S(=O)(=O)CC(=O)Nc2nc(-c3ccccc3)cs2)c1,10%,3.33% (inactive)
O=C(c1cccc(F)c1)N1CCC(O)(c2cccnc2)CC1,-27.3%,1.72% (inactive)
Cc1cc(-c2ccccc2)nc(N2CCC(C(=O)NC34CC5CC(CC(C5)C3)C4)CC2)n1,-19.1%,2.16% (inactive)
CC(C)Oc1ccc(Oc2ccc(C(F)(F)F)cn2)cc1,7.69%,6% (inactive)
FC(F)(F)c1nnc2ccc(N3CCN(c4ccccc4)CC3)nn12,9.68%,11.8% (inactive)
COc1ccc(C)cc1S(=O)(=O)NCCc1ccccc1,12.9%,4.64% (inactive)
CCCCCCNC(=O)CSc1nccn1Cc1ccccc1,11.1%,20.4% (inactive)
CC(C)(C)NC(=O)CN(Cc1cccs1)C(=O)CNS(=O)(=O)c1ccccc1,14.1%,11.6% (inactive)
O=C(NCC1CCC(C(=O)O)CC1)OCc1ccccc1 (configuration not stated),0%,-12.5% (inactive)
CC(C)=C1SC(N2CCN(c3cccc(C)c3)CC2)=NC1=O,16.2%,11.8% (inactive)
Clc1cccc(N=C2NN=C(c3ccc4c(c3)OCCO4)CS2)c1,5.13%,-0.77% (inactive)
O=c1c2ccccc2nc2n1C1(CCCCC1)Cc1ccccc1-2,2.94%,5.38% (inactive)
CCN(CC)S(=O)(=O)c1ccc2c3c(cccc13)C(=O)S2,-4.76%,16.2% (inactive)
COc1cccc2cc(C(=O)N3CCN(C(=O)c4ccccc4)CC3)c(=O)oc12,9.38%,8.28% (inactive)
Cc1ccccc1-c1nnc(SCC(=O)NCc2ccc3c(c2)OCO3)n1C,8.14%,13.1% (inactive)
Nc1c(C(=O)NCc2ccccc2)sc2nc3c(cc12)C(=O)CCC3,0%,-16.4% (inactive)
CCCc1nc(NCc2ccc3c(c2)OCO3)c2nnn(Cc3ccccc3Cl)c2n1,-4.84%,-14.3% (inactive)
CC1=NN(/C(=N\c2nnc(C)s2)Nc2ccccc2)[C@H](c2ccc(C)cc2)S1,-6.45%,20.2% (inactive)
CCOC(=O)CSc1nc2ccc(C)cc2[nH]1,0%,-5.43% (inactive)

SMILES,growth inhibition [1],growth inhibition (S. cerevisiae wild-type growth)
COCCCNC(=O)COc1cc(C)c(Cl)c(C)c1,-13.6%,8.44% (inactive)
CCc1ccc(NC(=O)CN2C(=O)CSC2=O)cc1,-8.82%,5% (inactive)
OC(CNCC1CCCO1)Cn1c2ccc(Br)cc2c2cc(Br)ccc21 (configuration not stated),100%,86.7% (active)
O=C(Cn1cnc2ccccc2c1=O)NCC1COc2ccccc2O1 (configuration not stated),10.9%,3.57% (inactive)
Cc1[nH]n(-c2cccc(Cl)c2)c(=O)c1/C=N/n1c(C)nc2ccccc2c1=O,2.56%,21% (inactive)
CCN(c1ccccc1)S(=O)(=O)c1ccc(NC(=O)C(C)(C)C)cc1,15%,-4.62% (inactive)
Cc1ccc(S(=O)(=O)NC(=O)COc2ccccc2C)cc1,10.5%,6.06% (inactive)
CCOC(=O)N1CCN(C(=O)COc2ccc(Br)cc2)CC1,0%,10.3% (inactive)
COc1ccc(-c2cc(C(F)(F)F)nc(NCc3cccnc3)n2)cc1,25.5%,15.3% (inactive)
COC(=O)c1ccc(/C=N\n2c(C)nnc2C)cc1,-3.85%,-0.22% (inactive)
CCSc1ccccc1C(=O)NCc1ccc(OC)cc1,10.3%,2.69% (inactive)
O=c1[nH]nc(CSCc2ccccc2Cl)[nH]1,-3.13%,-3.79% (inactive)
CC(Oc1ccc(Cl)cc1)c1ccnn1S(C)(=O)=O (configuration not stated),10.8%,28.1% (inactive)
CCOc1ccc(S(=O)(=O)NCCSc2ccccc2)cc1,12.5%,10% (inactive)
COc1ccc2oc(C)c(NC(C)=O)c2c1,-6.67%,17.6% (inactive)
O=c1c2ccccc2nc(CSc2nnnn2-c2ccccc2)n1-c1ccccc1,-14.8%,-3.81% (inactive)
CCCOc1ccc(C2NC(=O)NC(c3ccccc3)=C2C(C)=O)cc1OCC (configuration not stated),7.89%,4.64% (inactive)
CCOc1ccc(NC(=O)C2CCCN(C(=O)Nc3ccccc3)C2)cc1 (configuration not stated),8.33%,16.3% (inactive)
COc1ccc(CCNC(=O)CN(c2ccccc2)S(C)(=O)=O)cc1OC,12.8%,18.3% (inactive)
OC(c1ccccc1)c1nccn1Cc1ccccc1 (configuration not stated),6.98%,31% (inactive)
O=C(CCC(=O)OCC(F)(F)C(F)F)NCc1ccccc1,8.11%,2.5% (inactive)
CCC(O)CNc1nc(-n2nc(C)cc2C)nc2sc3c(c12)CC(C)(C)OC3 (configuration not stated),-4.55%,4.83% (inactive)
COC(=O)c1ccc(Cc2ccccc2)o1,19.4%,10% (inactive)
COc1ccc(N2CCN(Cc3ccc(Br)s3)CC2)cc1,10%,16.1% (inactive)

SMILES,growth inhibition [1],growth inhibition (S. cerevisiae wild-type growth)
Nc1nc(SCc2ccccc2Cl)n[nH]1,16.2%,-0.77% (inactive)
CCOc1ccc(-c2nc(C)sc2CC(=O)O)cc1,14.9%,16.7% (inactive)
CS(=O)(=O)Nc1ccc(C(=O)N2CCCC2)cc1,11.6%,38.3% (inactive)
COC(=O)C1C(=O)NCC1c1ccc(OC)cc1 (configuration not stated),10.3%,14.6% (inactive)
CCOC(=O)c1ccc2c(c1)nc(SCC(=O)NC(C)C)n2CC,7.69%,3.45% (inactive)
CCC(=NC1CC(C)(C)NC(C)(C)C1)C1=C(O)CC(C)(C)CC1=O,14.8%,23.3% (inactive)
COC(=O)/C(NC(C)=O)=C(\C)c1ccc(Cl)cc1,-32.3%,8.3% (inactive)
CCC(c1nnnn1C1CCCC1)N1CCN(C(=O)c2ccco2)CC1 (configuration not stated),-13.6%,-4.24% (inactive)
COc1ccccc1NC(=O)C1CCCN(c2cc(C)nc3ncnn23)C1 (configuration not stated),-7.89%,2.42% (inactive)
O=C(C1CCC(C(=O)N2CCCC2)CC1)N1CCCC1 (configuration not stated),-12.9%,-0.38% (inactive)
CCOc1cc(N2CCOCC2)c(OCC)cc1NC(=O)COC(=O)[C@H](Cc1c[nH]c2ccccc12)NC(C)=O,6.98%,26.6% (inactive)
Cc1cc(NC(=O)CN2CCCC(C)C2)n(-c2nc3ccccc3s2)n1 (configuration not stated),-42.9%,-15.7% (inactive)
Cc1ccc(S(=O)(=O)N(C)C2(C)CCS(=O)(=O)C2)cc1 (configuration not stated),5%,-6.15% (inactive)
CCCCSc1[nH]c(=O)c(C(=O)OCC)cc1C#N,5%,2.76% (inactive)
CCN(CC)CCn1c(=S)[nH]c2ncccc2c1=O,5.13%,11.5% (inactive)
CCOCCCNC(=O)c1c[nH]c2cc(C)ccc2c1=O,-17.9%,16.6% (inactive)
CCOCCCNC(=O)C(NC(=O)CNC(=O)c1ccccc1)c1ccc(C)cc1 (configuration not stated),0%,1.25% (inactive)
CCCCOc1ccc(N(CC(=O)NCC2CCCO2)C(=O)CCC(=O)Nc2cc(C)ccn2)cc1 (configuration not stated),-6.45%,-28.3% (inactive)
CCn1nc(C)c(NC(=O)/C=C/c2ccc(OC)c(COc3ccc(Br)cc3)c2)c1C,50%,54.5% (active)
Cc1cc(C)c2nc(NC(=O)C3CCCO3)sc2c1 (configuration not stated),28.2%,10.3% (inactive)
Cc1cc(=O)[nH]c(SCC(=O)N2c3ccccc3CC2C)n1 (configuration not stated),3.57%,4.67% (inactive)
Cc1ccc(-c2csc(NC(=O)Cc3cccs3)n2)cc1C,0%,33.1% (inactive)
CCCCOc1ccc(C(=O)NCc2ccncc2)cc1,18.6%,33.8% (inactive)
CN(Cc1ccccc1)C(=O)COc1ccccc1,16.7%,1.03% (inactive)
